Compounds with a hit are over-represented: about 1.4% of the library has one in this group of screens.
PfGluPho inh = PfG6PD (Plasmodium falciparum) enzyme inhibition; PfGluPho enzyme, NADPH resazurin-diaphorase fluorescence; inhibition, % at 20 µM; 350,000 compounds, 0.78% hits; AID 504690;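 active means inhibition reaching at least a set limit at 20 µM in the primary screen, cut at about 59% in these data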;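 further: 0% = DMSO wells with substrate and 100% = DMSO wells lacking glucose-6-phosphate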
A3A deaminase = inhibitors of human APOBEC3A DNA deaminase | P31941 | recombinant A3A, FAM/TAMRA ssDNA deamination fluorescence | inhibition, % at 20 µM | 330,000 compounds, 0.41% hits | AID 493011;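 active means at least 40% inhibition at 20 µM here, with at most 30% in a related deaminase screen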;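 further: plate controls were A3A with DMSO for no effect and wells lacking A3A enzyme for full effect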
Target sequence (P31941 whole entry, looked up): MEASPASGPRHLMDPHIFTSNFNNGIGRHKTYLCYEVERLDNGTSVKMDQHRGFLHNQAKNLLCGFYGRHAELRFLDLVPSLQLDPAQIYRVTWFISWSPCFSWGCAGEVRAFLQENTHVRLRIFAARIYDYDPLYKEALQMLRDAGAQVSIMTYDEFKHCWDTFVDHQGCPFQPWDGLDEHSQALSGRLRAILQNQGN
A3G deaminase = blocks human APOBEC3G single-stranded DNA deamination; Q9HC16; recombinant A3G, ssDNA deamination FAM/TAMRA fluorescence; inhibition, % at 20 µM; 330,000 compounds, 0.28% hits;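 active means inhibition of at least 40% at 20 µM, with no more than 30% in the related APOBEC3A deaminase screen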;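 further: plate controls were DMSO wells with A3G for no effect and wells lacking A3G enzyme for full effect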
Target sequence (Q9HC16 whole entry, looked up): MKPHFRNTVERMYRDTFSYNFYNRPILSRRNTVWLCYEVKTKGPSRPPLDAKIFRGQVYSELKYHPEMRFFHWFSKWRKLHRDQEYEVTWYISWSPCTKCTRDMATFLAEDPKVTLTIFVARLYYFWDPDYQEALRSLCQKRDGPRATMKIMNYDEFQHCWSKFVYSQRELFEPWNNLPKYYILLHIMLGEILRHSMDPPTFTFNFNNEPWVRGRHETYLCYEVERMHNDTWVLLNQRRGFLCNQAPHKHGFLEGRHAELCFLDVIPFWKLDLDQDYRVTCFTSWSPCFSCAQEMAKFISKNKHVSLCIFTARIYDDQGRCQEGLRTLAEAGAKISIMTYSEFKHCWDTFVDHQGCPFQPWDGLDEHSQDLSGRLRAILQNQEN
hiPSC survival = hiPSC single-cell survival enhancement; survival enhancement, % at 20 µM; ATPlite luminescence; 100% = ROCK inhibitor wells, 0% = DMSO; 360,000 compounds, 0.044% hits; AID 602274; in the data active means survival enhancement above about 18%;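 further: cells exposed to compounds for 16 hours before the ATP read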
HKDC1 inhibitor = HKDC1 (human) hexokinase inhibition; Q2TB90; AID 493160; inhibition, % at 20 µM; 340,000 compounds, 0.16% hits; recombinant HKDC1, G6PDH/diaphorase resazurin coupled fluorescence;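 active means inhibition above about 35% when tested at 20 µM, limit read from the data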;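 further: plate controls were DMSO wells with enzyme for no effect and DMSO wells lacking enzyme for full effect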
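Test system: HK5 enzyme. Quantity: 5 µg/mL HK5 final. Reagent: glucose and ATP substrates. Schedule: 90 min reaction incubation at room temperature, dark. Technique: resazurin-to-resorufin fluorescence via G6PDH and diaphorase coupling, 525/613 nm. Control set: DMSO wells with and without enzyme mix.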
PfGluPho conf = confirmation of Plasmodium falciparum G6PD inhibitors | shares compounds with PfGluPho inh | recombinant PfGluPho, NADPH-diaphorase-resazurin fluorescence | inhibition, % at 20 µM | 2,400 compounds, 34% hits | AID 504753;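 active means inhibition of at least 50% at 20 µM in any single replicate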;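 further: 0% = DMSO with substrate and 100% = DMSO lacking glucose-6-phosphate substrate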
Diaph ctr 10uM = counter-screen for P. falciparum G6PD inhibitors: diaphorase inhibitors, oxidizers | 820 compounds, 39% hits | diaphorase-coupled resazurin reduction, fluorescence, NADPH 10 uM | inhibition, % at 20 µM | shares compounds with PfGluPho inh;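 active means average inhibition reaching 50% or more with the compound at 20 µM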;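 further: resorufin red fluorescence formed as diaphorase reduces resazurin using NADPH; 0% = DMSO with enzyme and 100% = DMSO without enzyme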
Diaphorase 30uM = counter-screen for P. falciparum G6PD inhibitors: diaphorase inhibitors, oxidizers. AID 504863. shares compounds with PfGluPho inh. 820 compounds, 29% hits. inhibition, % at 20 µM. Diaphorase/resazurin coupled assay, resorufin fluorescence, 30 uM NADPH;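 active means inhibition averaging 50% or more, tested at 20 µM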;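 further: 0% = DMSO with enzyme and 100% = DMSO wells lacking diaphorase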
Numbers without * were called inactive; . = no result shown.

SMILES	PfGluPho inh	A3A deaminase	A3G deaminase	hiPSC survival	HKDC1 inhibitor	PfGluPho conf	others
CC(=O)c1ccc(S(=O)(=O)N2CCN(C)CC2)cc1	-9.8	4.9	-5.3	-0.4	-2.3	.
Cc1ccc(-c2ccc(/C=N/NC(N)=S)o2)cc1	61.6*	-6.8	-4.2	-0.3	-5.7	16.0
O=C(O)c1ccc2cccc(O)c2n1	65.8*	-0.3	-1.5	-0.3	13.4	31.9
COc1ccccc1C(=O)NCC(=O)OCC(=O)c1cccc2ccccc12	-3.4	0.2	-5.9	0.4	2.9	.
COc1cccc(NC(=O)c2cccc(NC(=O)c3ccco3)c2)c1	0.7	.	.	5.7	.	.
CCc1ccc(NC(=O)c2nc(S(=O)(=O)Cc3ccccc3)ncc2Cl)cc1	.	-1.8	2.6	0.0	.	.
COc1ccc(-c2csc(NC(=O)c3ccccc3F)c2C(=O)O)cc1	47.0	-2.0	-2.7	-0.5	3.3	.
Cc1cccc(NC(=O)c2ccc(N(C)C3CCCCC3)c([N+](=O)[O-])c2)n1	59.8*	0.2	-2.3	-1.7	2.6	-9.0
O=C(O)C1CCC(N2C(=O)C3C4CCC(C4)C3C2=O)CC1 (stereo not drawn)	-12.1	-0.5	-5.4	-0.3	-6.9	.
CCOC(=O)CN1NC2(CCCCC2)NC1=S	20.8	-1.7	14.3	-1.4	-4.9	.
CC1(C)Cc2c(c(-c3ccco3)nc3sc4c(NCCCO)ncnc4c23)CO1	59.6*	2.1	3.0	0.0	13.6	8.8
O=C(COc1ccc(Br)cc1)N(Cc1nnc(-c2ccccc2Cl)o1)C1CC1	20.7	.	.	-0.7	.	.
Cc1ccc(S(=O)(=O)Nc2ccccc2-c2ccccc2)cc1	76.4*	0.2	-5.0	-1.5	2.7	31.7
CC(OC(=O)CCN=C1NS(=O)(=O)c2ccccc21)C(=O)Nc1ccc(N(C)C)cc1 (stereo not drawn)	70.3*	6.1	-1.9	-0.5	4.8	4.9
Cc1cccn2c(=O)c3cc(C(=O)NC4CCCC4)c(=N)n(C4CCCC4)c3nc12	81.8*	1.0	-1.4	5.1	-21.9	22.9
Cc1cc(-c2ccc(NS(=O)(=O)c3ccccc3)c(C)c2)ccc1NS(=O)(=O)c1ccccc1	-2.2	.	.	-0.8	-2.7	.
COCCNC(=S)Nc1ccc(N2CCOCC2)c(S(=O)(=O)Nc2ccc(Cl)cc2)c1	91.7*	.	.	-3.6	.	70.0*	Diaph ctr 10uM=-36.8;Diaphorase 30uM=-6.5
O=C(Nc1nc2ccccc2n1CCN1CCOCC1)c1ccc(Cl)cc1	67.9*	2.3	1.3	0.7	-13.7	43.2
O=C(O)c1cc(C(=O)O)cc(-c2ccc(/C=c3/sc4nc5ccccc5n4c3=O)o2)c1	34.5	.	.	.	23.9	.
Cc1cccc(NCC(=O)N/N=C\c2ccccn2)c1	10.6	0.0	-4.1	0.2	-2.2	.
COc1cccc(C(=O)Nc2nnc(S(=O)(=O)N3CCCC3)s2)c1	93.5*	-1.4	-5.0	-0.1	0.3	70.8*	Diaph ctr 10uM=57.7*;Diaphorase 30uM=51.1*
Cc1ccc2[nH]c(=O)c(CN(Cc3cccs3)S(=O)(=O)c3ccc4c(c3)OCCO4)cc2c1	5.4	-1.7	-9.8	0.1	-13.4	.
C[C@H]([C@H](O)c1ccccc1)N(C)C(=O)CN	-6.9	-2.7	-9.3	1.0	-4.2	.
C#CCOCCOCCOCCNc1nc(N2CCN(C(=O)CCCCCCCCCCNC(=O)[C@H](CO)n3cc(CCCCCN)nn3)CC2)nc(N2CCN(C(=O)CCCCCCCCCCNC(=O)[C@H](CCCN=C(N)N)n3cc(C[C@@H](C)CC)nn3)CC2)n1	.	-24.5	0.8	.	.	.
Cc1ccsc1/C=N/NC(=O)c1nnn(-c2nonc2N)c1-c1ccc2c(c1)OCO2	65.9*	-2.3	-5.9	0.1	1.5	31.5
SMILES	PfGluPho inh	A3A deaminase	A3G deaminase	hiPSC survival	HKDC1 inhibitor	PfGluPho conf	others
COc1ccc(N2Cc3ccc(C(=O)N/N=C\c4ccc(O)cc4O)cc3C2)cc1	.	-0.9	-1.6	.	.	.
Cn1c(=O)[nH]c(=O)c2c1nc(SCCN1CCCCC1)n2Cc1ccccc1	-11.1	1.6	0.1	-0.2	-0.3	.
O=S(=O)(Nc1cc(C(F)(F)F)ccc1N1CCOCC1)c1ccccc1	-2.5	-4.1	-6.7	0.0	2.7	.
CNCc1ccccc1Sc1ccc(O)c(O)c1	97.9*	.	.	-0.2	11.1	94.9*	Diaph ctr 10uM=72.5*;Diaphorase 30uM=61.1*
COc1cc(C(=O)NC(=S)Nc2cccc(-c3cc4ccccc4oc3=O)c2)cc(OC)c1OC	-11.9	-2.5	-8.2	-3.2	-2.7	.
COc1cc(/C=C2\CC/C(=C\c3cc(OC)c(O)c(OC)c3)C2=O)cc(OC)c1O	63.1*	24.9	19.5	-2.3	28.7	67.2*	Diaph ctr 10uM=18.4;Diaphorase 30uM=17.1
COCCNC(=S)NNc1cccc(C(=O)O)c1	34.9	-2.7	-2.4	-0.3	-15.4	.
COc1cc(CNCCO)cc(Cl)c1OCc1ccc(Cl)cc1Cl	16.5	0.5	0.8	-2.8	-7.1	.
CCc1ccc(NC(=O)c2c(Cl)nc(C)c(Cl)c2C)cc1	84.2*	-0.5	0.4	-0.7	-7.9	46.5
COc1cccc(-c2c(C(=O)N/N=C/c3ccc(C)o3)nnn2-c2nonc2N)c1	65.6*	-5.2	-1.7	-0.3	0.1	55.8*	Diaph ctr 10uM=26.6;Diaphorase 30uM=18.9
O=C(Nc1nnc(S(=O)(=O)N2CCCCC2)s1)c1ccc(Cl)cc1	105.9*	-4.5	-4.5	2.5	0.0	44.1*	Diaph ctr 10uM=59.3*;Diaphorase 30uM=31.6
COc1cccc(-c2c(C(=O)N/N=C/c3ccc(C)s3)nnn2-c2nonc2N)c1	97.8*	-3.7	-7.7	-0.4	1.0	49.5*	Diaph ctr 10uM=65.3*;Diaphorase 30uM=42.4
CCCC(=O)N1CCC1(C)C(=O)Nc1cc(OC)c(OC)c(OC)c1 (stereo not drawn)	.	.	.	-0.4	.	.
O=c1ccn(-c2cccc(C(F)(F)F)c2)nc1-c1ccn(-c2ccccc2F)n1	103.7*	0.6	-4.9	3.7	-1.4	101.9*	Diaph ctr 10uM=96.5*;Diaphorase 30uM=78.0*
CCc1ccc(N2C(=O)C3ON(c4ccccc4)C(c4ccco4)C3C2=O)cc1 (stereo not drawn)	4.2	-3.2	-9.0	0.8	0.6	.
Cn1ncc(Br)c1C(=O)N/N=C/c1cccc(OC2CSC2)c1	115.1*	-0.3	-2.1	-0.9	13.5	90.6*	Diaph ctr 10uM=91.4*;Diaphorase 30uM=81.0*
O=C(NC(=S)Nc1ccc(-c2ccc(CO)o2)cc1)c1cccs1	80.9*	-0.2	0.0	-0.1	4.0	4.7

Compound activity from PubChem.
